Data reported in ChEMBL document CHEMBL1770099, “Aromatic ring functionalization of benzolactam derivatives: new potent dopamine D3 receptor ligands” (Bioorg Med Chem Lett, 2011).

Key:
[1] = Selectivity ratio of Ki for dopamine D2 long receptor to Ki for dopamine D3 receptor
D(3) dopamine receptor [2] = target: T1, D(3) dopamine receptor (Homo sapiens, UniProt P35462); test: Binding affinity to dopamine D3 receptor
[3] = target: 5-hydroxytryptamine receptor 2A (Sus scrofa, UniProt P50129); test: Displacement of [3H]Ketanserin from pig 5-HT2 receptor
D(3) dopamine receptor [4] = target: T1, D(3) dopamine receptor; test: Displacement of [3H]Spiperone from human dopamine D3 receptor expressed in CHO cells; format: cell-based
D(2) dopamine receptor [5] = target: T2, D(2) dopamine receptor (Homo sapiens, UniProt P14416); test: Displacement of [3H]Spiperone from human dopamine D2 long receptor expressed in CHO cells; format: cell-based
Summary of the method: (§1)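 Competition for [3H]spiperone binding to cloned human receptor (D2long, D2short or D4.4) stably expressed in CHO cells; Ki values are means of two to four individual competition experiments, each run in triplicate.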

D(4) dopamine receptor = target: T3, D(4) dopamine receptor (Homo sapiens, UniProt P21917); test: Displacement of [3H]Spiperone from human dopamine D4.4 receptor expressed in CHO cells; format: cell-based; summary of the method: as §1
T3 sequence (P21917 whole entry): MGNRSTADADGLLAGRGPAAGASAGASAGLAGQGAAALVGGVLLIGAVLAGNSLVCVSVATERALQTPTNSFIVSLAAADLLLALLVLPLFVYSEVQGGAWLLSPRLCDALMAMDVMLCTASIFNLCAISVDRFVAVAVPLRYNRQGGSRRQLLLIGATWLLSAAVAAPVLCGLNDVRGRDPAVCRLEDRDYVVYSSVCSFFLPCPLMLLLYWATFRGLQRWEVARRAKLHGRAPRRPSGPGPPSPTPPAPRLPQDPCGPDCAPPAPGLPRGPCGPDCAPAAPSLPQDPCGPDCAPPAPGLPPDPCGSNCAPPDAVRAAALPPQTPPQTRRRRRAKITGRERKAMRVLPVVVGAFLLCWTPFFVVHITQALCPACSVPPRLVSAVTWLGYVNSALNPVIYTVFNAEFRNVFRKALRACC

D(2) dopamine receptor [6] = target: T2, D(2) dopamine receptor; test: Displacement of [3H]Spiperone from human dopamine D2 short receptor expressed in CHO cells; format: cell-based; summary of the method: as §1
[7] = Displacement of [3H]WAY-100635 from pig 5-HT1A receptor; parameters: species or system Sus scrofa
D(1A) dopamine receptor = D(1A) dopamine receptor (Sus scrofa, UniProt P50130); test: Displacement of [3H]SCH-23390 from dopamine D1 receptor in pig striatal membranes; format: cell membranes, Striatum, Membrane
Summary of the method: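 Competition binding with D1-selective radioligand [3H]SCH23390 on porcine striatal membranes; Ki values are means of two to four individual competition experiments, each run in triplicate.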

[8] = Displacement of [3H]Prazosin from pig adrenergic alpha1 receptor; parameters: species or system Sus scrofa
D(3) dopamine receptor [9] = target: T1, D(3) dopamine receptor; test: Agonist activity at human dopamine D3 receptor expressed in dhfr-deficient CHO cells assessed as [3H]thymidine incorporation; format: functional, cell-based

Chain of 5-hydroxytryptamine receptor 2A (P50129 whole entry): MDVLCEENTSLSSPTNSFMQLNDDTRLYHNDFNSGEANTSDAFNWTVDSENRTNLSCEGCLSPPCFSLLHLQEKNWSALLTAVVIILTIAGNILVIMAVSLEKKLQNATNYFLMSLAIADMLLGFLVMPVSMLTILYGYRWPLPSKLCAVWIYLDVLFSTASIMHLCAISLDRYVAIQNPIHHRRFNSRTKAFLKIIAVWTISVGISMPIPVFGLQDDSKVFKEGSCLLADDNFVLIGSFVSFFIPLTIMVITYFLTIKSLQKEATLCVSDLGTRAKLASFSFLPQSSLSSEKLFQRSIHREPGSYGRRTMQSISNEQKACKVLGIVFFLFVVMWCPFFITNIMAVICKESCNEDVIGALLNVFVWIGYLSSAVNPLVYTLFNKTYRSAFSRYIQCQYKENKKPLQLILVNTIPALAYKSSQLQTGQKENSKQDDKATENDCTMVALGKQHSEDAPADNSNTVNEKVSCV
Chain of D(1A) dopamine receptor (P50130 whole entry): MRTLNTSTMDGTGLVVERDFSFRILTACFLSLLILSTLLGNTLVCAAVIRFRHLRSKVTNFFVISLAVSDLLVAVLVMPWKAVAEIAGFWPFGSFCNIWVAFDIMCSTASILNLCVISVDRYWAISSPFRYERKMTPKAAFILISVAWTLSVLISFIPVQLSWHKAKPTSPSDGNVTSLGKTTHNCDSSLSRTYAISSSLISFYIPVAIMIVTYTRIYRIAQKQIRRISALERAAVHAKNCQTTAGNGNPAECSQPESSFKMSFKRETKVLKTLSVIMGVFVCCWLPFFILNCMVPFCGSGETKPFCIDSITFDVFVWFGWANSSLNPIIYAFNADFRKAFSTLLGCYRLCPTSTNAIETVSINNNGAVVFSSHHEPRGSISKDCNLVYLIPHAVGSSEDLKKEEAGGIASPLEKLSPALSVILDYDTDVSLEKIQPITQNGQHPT
T2 sequence (P14416 whole entry): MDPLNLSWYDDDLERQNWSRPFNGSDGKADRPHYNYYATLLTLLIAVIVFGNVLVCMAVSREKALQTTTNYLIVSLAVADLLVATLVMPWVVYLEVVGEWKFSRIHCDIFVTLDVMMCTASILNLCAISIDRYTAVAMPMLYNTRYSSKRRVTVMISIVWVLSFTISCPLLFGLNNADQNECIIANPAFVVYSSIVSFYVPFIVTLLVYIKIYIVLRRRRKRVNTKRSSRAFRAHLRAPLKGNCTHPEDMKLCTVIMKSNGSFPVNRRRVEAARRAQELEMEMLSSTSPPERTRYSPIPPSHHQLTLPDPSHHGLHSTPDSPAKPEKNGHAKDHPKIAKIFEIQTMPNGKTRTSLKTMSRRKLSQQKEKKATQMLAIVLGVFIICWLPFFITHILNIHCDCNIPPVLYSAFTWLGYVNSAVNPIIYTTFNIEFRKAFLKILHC
T1 sequence (P35462 whole entry): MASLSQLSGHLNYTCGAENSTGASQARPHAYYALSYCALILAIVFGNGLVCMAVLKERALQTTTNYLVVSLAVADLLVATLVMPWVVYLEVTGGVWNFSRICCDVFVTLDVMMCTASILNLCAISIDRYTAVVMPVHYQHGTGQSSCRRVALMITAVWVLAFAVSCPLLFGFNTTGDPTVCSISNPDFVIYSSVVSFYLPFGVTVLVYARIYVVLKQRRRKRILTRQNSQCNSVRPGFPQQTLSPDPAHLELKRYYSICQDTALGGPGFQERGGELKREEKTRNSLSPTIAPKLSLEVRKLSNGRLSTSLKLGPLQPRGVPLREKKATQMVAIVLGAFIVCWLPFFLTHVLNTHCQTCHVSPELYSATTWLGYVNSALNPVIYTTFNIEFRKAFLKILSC

Row | Structure (SMILES) | Ratio Ki [1] | Ki (D(3) dopamine receptor [2]) | Ki [3] | Ki (D(3) dopamine receptor [4]) | Ki (D(2) dopamine receptor [5]) | Ki (D(4) dopamine receptor) | Ki (D(2) dopamine receptor [6]) | Ki [7] | Ki (D(1A) dopamine receptor) | Ki [8] | EC50 (D(3) dopamine receptor [9])
1 | Cc1nc(-c2ccc(C(=O)N[C@H]3CC[C@H](CCN4CCc5ccc(S(C)(=O)=O)cc5CC4)CC3)cc2)no1 | 100 | 4 nM |  |  |  |  |  |  |  |  | 
2 | COc1ccc2c(c1)CCCN(CCCCN1CCN(c3ccccc3OC)CC1)C2=O |  |  | 810 nM | 0.27 nM | 3.2 nM | 3 nM | 0.93 nM | 2.5 nM | 2100 nM | 3.7 nM | 
3 | COc1ccccc1N1CCN(CCCCN2CCc3cc(-c4ccncc4)ccc3C2=O)CC1 |  |  | 160 nM | 0.12 nM |  | 3.4 nM |  | 13 nM | 380 nM | 2.2 nM | 
4 | COc1ccccc1N1CCN(CCCCN2CCc3ccccc3C2=O)CC1 |  |  | 990 nM |  | 21 nM | 1.9 nM | 7 nM | 2.4 nM | 2500 nM | 2.3 nM | 
5 | COc1ccccc1N1CCN(CCCCNC(=O)c2ccc(-c3ccc(C(C)=O)cc3)cc2)CC1 | 130 |  |  |  |  |  |  |  |  |  | 
6 | COc1ccccc1N1CCN(CCCCN2CCc3c(cccc3-c3ccccc3)C2=O)CC1 |  |  | 230 nM | 12 nM | 52 nM | 9.8 nM | 63 nM | 47 nM | 220 nM | 1.3 nM | 
7 | COc1ccccc1N1CCN(CCCCN2CCCc3cc(-c4cccs4)ccc3C2=O)CC1 |  |  | 530 nM | 0.29 nM | 5.1 nM | 2.9 nM | 2.1 nM | 68 nM | 920 nM | 9.7 nM | 
8 | C#Cc1ccc2c(c1)CCN(CCCCN1CCN(c3ccccc3OC)CC1)C2=O |  |  | 920 nM | 0.5 nM | 24 nM | 4.1 nM | 8.8 nM | 14 nM | 1900 nM | 2.4 nM | 
9 | COc1ccccc1N1CCN(CCCCN2CCc3cc(-c4ccco4)ccc3C2=O)CC1 |  |  | 330 nM | 0.21 nM | 16 nM | 3.3 nM | 4.8 nM | 19 nM | 580 nM | 1.6 nM | 2.3 nM
10 | COc1ccccc1N1CCN(CCCCN2CCc3cc(-c4cccs4)ccc3C2=O)CC1 |  |  | 190 nM | 0.12 nM | 11 nM | 2.3 nM | 6.9 nM | 6.2 nM | 480 nM | 3.7 nM | 2.8 nM
11 | COc1ccccc1N1CCN(CCCCN2CCc3cc(F)ccc3C2=O)CC1 |  |  | 840 nM | 1.6 nM | 26 nM | 2.8 nM | 9.2 nM | 1.7 nM | 2300 nM | 3.1 nM | 
12 | COc1ccccc1N1CCN(CCCCN2CCc3cc(C#N)ccc3C2=O)CC1 |  |  | 430 nM | 1.3 nM | 38 nM | 6.1 nM | 22 nM | 3.8 nM | 3200 nM | 3.8 nM | 
13 | COc1ccccc1N1CCN(CCCCN2CCCc3ccccc3C2=O)CC1 |  |  | 1100 nM | 0.27 nM | 3.9 nM | 1.3 nM | 1.5 nM | 1.7 nM | 2900 nM | 5.7 nM | 0.33 nM
14 | CC(=O)Nc1ccc(CCN2C[C@@H]3COc4ccc(C#N)cc4[C@H]3C2)cc1 | 37 | 2 nM |  |  |  |  |  |  |  |  | 
15 | COc1ccccc1N1CCN(CCCCN2CCc3cc(-c4ccccc4)ccc3C2=O)CC1 |  |  | 330 nM | 0.25 nM | 38 nM | 3.4 nM | 15 nM | 38 nM | 640 nM | 5.4 nM | 3.3 nM
